Results taken from ChEMBL document CHEMBL2203146, “Search for anticonvulsant and analgesic active derivatives of dihydrofuran-2(3H)-one” (Bioorg Med Chem, 2012).
The source made the active and inactive calls.

How the values were obtained:
Mus musculus [1] = experiment: Anticonvulsant activity in albino CF1 mouse assessed as protection against maximal electroshock-induced seizures at 100 mg/kg, ip after 0.5 hr; format: functional, organism-based; design: dose 100 mg/kg
How it was run: (§1)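 Male albino CF No. 1 mice (18–25 g) dosed ip at 30, 100 and 300 mg/kg in saline or 0.5% methylcellulose, tested 15, 30, 60 and 240 min after dosing. Maximal electroshock seizures elicited with 60-cycle alternating current. Scored as animals protected/animals tested, small qualitative groups.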

Mus musculus [2] = experiment: Anticonvulsant activity in albino CF1 mouse assessed as protection against maximal electroshock-induced seizures at 100 mg/kg, ip after 4 hrs; format: functional, organism-based; design: dose 100 mg/kg; how it was run: as §1
Mus musculus [3] = experiment: Anesthetic activity in albino CF1 mouse assessed as latency in response to thermal stimuli administered as 1% solution, sc measured after 15 mins by modified tail immersion test; format: functional
How it was run: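 Male Albino Swiss (CD-1) mice, 6-8 per group, tested at 1% and 2% compound concentration. Tail distal 3 cm immersed in water at 50 ± 0.5 °C 15 min after treatment. Tail-withdrawal latency recorded with a 20 s cutoff. Value is % difference in latency vs vehicle-treated mice. Mean ± SEM, Student's t-test.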

Mus musculus [4] = experiment: Anticonvulsant activity in albino CF1 mouse assessed as protection against maximal electroshock-induced seizures at 300 mg/kg, ip after 4 hrs; format: functional, organism-based; design: dose 300 mg/kg; how it was run: as §1
Mus musculus [5] = experiment: Analgesic activity in albino CF1 mouse assessed as inhibition of heat-induced paw licking or jumping behaviour administered after 30 mins prior heat challenge by hot plate method; format: functional
Mus musculus [6] = experiment: Neurotoxicity in albino CF1 mouse assessed as minimal motor impairment at 100 mg/kg, ip after 0.5 hr by rotorod test; format: toxicity, organism-based; design: dose 100 mg/kg, route intraperitoneal; conditions: in vivo
How it was run: (§2)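 Rotarod in male CF No. 1 mice after ip dosing (30, 100, 300 mg/kg; saline or 0.5% methylcellulose) at 15–240 min. Knurled plastic rod, 1-inch diameter, 6 rpm. Toxicity means failing to stay on for 1 min on three successive attempts. Recorded as toxic/tested.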

Mus musculus [7] = experiment: Anticonvulsant activity in albino CF1 mouse assessed as protection against maximal electroshock-induced seizures at 100 mg/kg, ip after 0.25 hr; format: functional, organism-based; design: dose 100 mg/kg; how it was run: as §1
Mus musculus [8] = experiment: Anticonvulsant activity in albino CF1 mouse assessed as protection against maximal electroshock-induced seizures at 300 mg/kg, ip after 0.5 hr; format: functional, organism-based; design: dose 300 mg/kg; how it was run: as §1
Mus musculus [9] = experiment: Anesthetic activity in […] assessed as latency in response to thermal stimuli administered as 2% solution, sc measured after 15 mins by modified tail immersion test; format: functional, albino CF1
Mus musculus [10] = experiment: Neurotoxicity in albino CF1 mouse assessed as minimal motor impairment at 100 mg/kg, ip after 0.25 hr by rotorod test; format: toxicity, organism-based; design: dose 100 mg/kg, route intraperitoneal; conditions: in vivo; how it was run: as §2
Mus musculus [11] = experiment: Anticonvulsant activity in albino CF1 mouse assessed as protection against maximal electroshock-induced seizures at 100 mg/kg, ip after 1 hr; format: functional, organism-based; design: dose 100 mg/kg; how it was run: as §1
Mus musculus [12] = experiment: Anticonvulsant activity in albino CF1 mouse assessed as protection against subcutaneous metrazol-induced seizures at 30 to 300 mg/kg, ip after 0.5 to 4 hrs; format: functional, organism-based
How it was run: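 CF No. 1 male mice dosed ip at 30, 100 or 300 mg/kg (saline or 0.5% methylcellulose), then given pentetrazole 85 mg/kg sc as 0.5% solution in posterior midline. Watched 30 min. Protection means no threshold seizure (single clonic spasm episode of at least 5 s). Expressed as protected/tested.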

Mus musculus [13] = experiment: Neurotoxicity in albino CF1 mouse assessed as minimal motor impairment at 300 mg/kg, ip after 0.5 hr by rotorod test; format: toxicity, organism-based; design: dose 300 mg/kg, route intraperitoneal; conditions: in vivo; how it was run: as §2
Mus musculus [14] = experiment: […] activity in ip dosed albino CF1 mouse assessed as inhibition of phenylbenzoquinone-induced writhing administered after 30 mins prior challenge; format: functional
How it was run: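 Male Albino Swiss (CD-1) mice, 6-8 per dose. Compound given ip in 0.5% methylcellulose. 30 min later, 0.25 ml of 0.02% phenylbenzoquinone injected. After 5 min, writhes counted over 10 min. % effect = (vehicle mean − drug mean)/vehicle mean × 100. ED50 derived; Student's t-test.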

Mus musculus [15] = experiment: Neurotoxicity in albino CF1 mouse assessed as minimal motor impairment at 100 mg/kg, ip after 4 hrs by rotorod test; format: toxicity, organism-based; design: dose 100 mg/kg, route intraperitoneal; conditions: in vivo; how it was run: as §2
Mus musculus [16] = experiment: Neurotoxicity in albino CF1 mouse assessed as minimal motor impairment at 300 mg/kg, ip after 4 hrs by rotorod test; format: toxicity, organism-based; design: dose 300 mg/kg, route intraperitoneal; conditions: in vivo; how it was run: as §2
Mus musculus [17] = experiment: Neurotoxicity in albino CF1 mouse assessed as minimal motor impairment at 100 mg/kg, ip after 1 hr by rotorod test; format: toxicity, organism-based; design: dose 100 mg/kg, route intraperitoneal; conditions: in vivo; how it was run: as §2
Mus musculus [18] = experiment: Anticonvulsant activity in albino CF1 mouse assessed as protection against 6 Hz psychomotor seizure at 100 mg/kg, ip after 1 hr by minimal clonic seizure test; format: functional, organism-based; design: dose 100 mg/kg
How it was run: (§3)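 Male albino CF No. 1 mice, 18–25 g. Compound dissolved in saline or suspended in 0.5% methylcellulose and given ip beforehand. Corneal stimulation with 0.2 ms monopolar rectangular pulses at 6 Hz for 3 s from a constant-current device. Mice restrained during stimulation, then released and observed for the minimal clonic seizure and automatistic behaviour.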

Mus musculus [19] = experiment: Anticonvulsant activity in albino CF1 mouse assessed as protection against 6 Hz psychomotor seizure at 100 mg/kg, ip after 4 hrs by minimal clonic seizure test; format: functional, organism-based; design: dose 100 mg/kg; how it was run: as §3
Mus musculus [20] = experiment: Neurotoxicity in albino CF1 mouse assessed as minimal motor impairment at 30 mg/kg, ip after 0.5 hr by rotorod test; format: toxicity, organism-based; design: dose 30 mg/kg, route intraperitoneal; conditions: in vivo
How it was run: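 Male albino CF No. 1 mice, compound ip in saline or 0.5% methylcellulose. Rotarod: 1-inch knurled rod at 6 rpm. Toxicity is failure to stay on the rod for 1 min on three successive attempts. Expressed as toxic/tested.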

Mus musculus [21] = experiment: Anticonvulsant activity in albino CF1 mouse assessed as protection against 6 Hz psychomotor seizure at 100 mg/kg, ip after 0.5 hr by minimal clonic seizure test; format: functional, organism-based; design: dose 100 mg/kg; how it was run: as §3
Mus musculus [22] = experiment: Anticonvulsant activity in albino CF1 mouse assessed as protection against 6 Hz psychomotor seizure at 100 mg/kg, ip after 2 hrs by minimal clonic seizure test; format: functional, organism-based; design: dose 100 mg/kg; how it was run: as §3
Mus musculus [23] = experiment: Anticonvulsant activity in albino CF1 mouse assessed as protection against maximal electroshock-induced seizures at 30 mg/kg, ip after 0.5 hr; format: functional, organism-based; design: dose 30 mg/kg
How it was run: (§4)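 Male albino CF No. 1 mice, 18–25 g. Compound in saline or 0.5% methylcellulose, ip. Seizures elicited by 60-cycle alternating current maximal electroshock. Result expressed as animals protected/animals tested.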

Mus musculus [24] = experiment: Anticonvulsant activity in albino CF1 mouse assessed as protection against maximal electroshock-induced seizures at 30 mg/kg, ip after 4 hrs; format: functional, organism-based; design: dose 30 mg/kg; how it was run: as §4
Mus musculus [25] = experiment: Anticonvulsant activity in albino CF1 mouse assessed as protection against 6 Hz psychomotor seizure at 100 mg/kg, ip after 0.25 hr by minimal clonic seizure test; format: functional, organism-based; design: dose 100 mg/kg; how it was run: as §3

Structure (SMILES) | Activity (Mus musculus [1]) | Activity (Mus musculus [2]) | Activity (Mus musculus [4]) | Activity (Mus musculus [6]) | Activity (Mus musculus [7]) | Activity (Mus musculus [8]) | Activity (Mus musculus [10]) | Activity (Mus musculus [11]) | Activity (Mus musculus [12]) | Activity (Mus musculus [13]) | ED50 (Mus musculus [14]) | Activity (Mus musculus [15]) | Activity (Mus musculus [16]) | Activity (Mus musculus [17]) | also measured
COc1ccccc1N1CCN(C2CCOC2=O)CC1 (racemic) | inactive | inactive | inactive | Non-toxic | inactive | Active | Non-toxic | inactive | inactive | Toxic | 0.3 mg/kg | Non-toxic | Non-toxic | Non-toxic | Activity (Mus musculus [3]): 97%; ED50 (Mus musculus [5]): 0.7 mg/kg; Activity (Mus musculus [9]): 152%
Cl.O=C1OCCC1NC1CCCCC1 (racemic) | inactive | inactive | inactive | Non-toxic |  | inactive |  |  | inactive | Non-toxic |  | Non-toxic | Non-toxic |  | Activity (Mus musculus [18]): inactive; Activity (Mus musculus [19]): inactive; Activity (Mus musculus [20]): Toxic; Activity (Mus musculus [21]): inactive; Activity (Mus musculus [22]): Active; Activity (Mus musculus [23]): inactive; Activity (Mus musculus [24]): inactive; Activity (Mus musculus [25]): inactive
NC(=O)c1ccccc1OC1CCOC1=O (racemic) | inactive | inactive | inactive | Non-toxic |  | inactive |  |  | inactive | Non-toxic | 7.9 mg/kg | Non-toxic | Non-toxic |  | Activity (Mus musculus [18]): inactive; Activity (Mus musculus [19]): inactive; Activity (Mus musculus [21]): inactive; Activity (Mus musculus [22]): inactive; Activity (Mus musculus [25]): inactive
O=C1OCCC1N1CCC(Cc2ccccc2)CC1 (racemic) | inactive | inactive | inactive | Non-toxic | inactive | Active | Non-toxic | inactive | inactive | Toxic |  | Non-toxic | Toxic | Non-toxic | 
C/C(NCc1ccccc1)=C1\CCOC1=O | inactive | inactive | inactive | Non-toxic | inactive | Active | Non-toxic | inactive | inactive | Non-toxic |  | Non-toxic | Non-toxic | Non-toxic | 
O=C1OCCC1N1CCN(c2ccccc2)CC1 (racemic) | inactive | inactive | inactive | Toxic | inactive | Active | Non-toxic | inactive | inactive | Toxic | 2.4 mg/kg | Non-toxic | Non-toxic | Non-toxic | Activity (Mus musculus [3]): 102%; ED50 (Mus musculus [5]): 4 mg/kg; Activity (Mus musculus [9]): 146%
COc1ccc(CCN/C(C)=C2/CCOC2=O)cc1OC | inactive | inactive | inactive | Non-toxic | inactive | Active | Non-toxic | inactive | inactive | Non-toxic |  | Non-toxic | Non-toxic | Non-toxic | 
